10 compounds from ChEMBL document CHEMBL1165965, “Synthesis and structure-activity relationships of 1,2,3,4-tetrahydropyrido[2,3-b]pyrazines as potent and selective inhibitors of the anaplastic lymphoma kinase” (Bioorg Med Chem, 2010) can be followed below.

The target of experiment [1] is Calcium/calmodulin-dependent protein kinase type 1 (Homo sapiens) (UniProt Q14012). As to the kind of experiment: Inhibition of CAMK1 at 1 uM. The essentials: (§1)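 Ambit KINOMEscan screen at a single concentration across a 250–400 kinase panel, recorded as percent inhibition. Selectivity was expressed as S(90), the fraction of kinases inhibited >90%.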
Sequence of Calcium/calmodulin-dependent protein kinase type 1 (Homo sapiens) (Q14012 whole entry, looked up): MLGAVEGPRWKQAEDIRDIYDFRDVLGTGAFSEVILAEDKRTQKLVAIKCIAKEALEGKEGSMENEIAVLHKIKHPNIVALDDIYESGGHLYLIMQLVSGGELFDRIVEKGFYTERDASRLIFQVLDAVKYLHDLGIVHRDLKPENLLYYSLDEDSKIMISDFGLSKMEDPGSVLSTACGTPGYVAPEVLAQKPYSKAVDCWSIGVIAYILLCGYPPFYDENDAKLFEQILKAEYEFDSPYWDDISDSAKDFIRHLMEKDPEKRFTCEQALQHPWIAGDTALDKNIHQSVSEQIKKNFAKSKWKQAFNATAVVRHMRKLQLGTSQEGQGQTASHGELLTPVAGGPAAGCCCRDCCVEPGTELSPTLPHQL
In experiment [2] the target is T1, Dual specificity tyrosine-phosphorylation-regulated kinase 2 (Homo sapiens) (UniProt Q92630).
T1 sequence (whole entry): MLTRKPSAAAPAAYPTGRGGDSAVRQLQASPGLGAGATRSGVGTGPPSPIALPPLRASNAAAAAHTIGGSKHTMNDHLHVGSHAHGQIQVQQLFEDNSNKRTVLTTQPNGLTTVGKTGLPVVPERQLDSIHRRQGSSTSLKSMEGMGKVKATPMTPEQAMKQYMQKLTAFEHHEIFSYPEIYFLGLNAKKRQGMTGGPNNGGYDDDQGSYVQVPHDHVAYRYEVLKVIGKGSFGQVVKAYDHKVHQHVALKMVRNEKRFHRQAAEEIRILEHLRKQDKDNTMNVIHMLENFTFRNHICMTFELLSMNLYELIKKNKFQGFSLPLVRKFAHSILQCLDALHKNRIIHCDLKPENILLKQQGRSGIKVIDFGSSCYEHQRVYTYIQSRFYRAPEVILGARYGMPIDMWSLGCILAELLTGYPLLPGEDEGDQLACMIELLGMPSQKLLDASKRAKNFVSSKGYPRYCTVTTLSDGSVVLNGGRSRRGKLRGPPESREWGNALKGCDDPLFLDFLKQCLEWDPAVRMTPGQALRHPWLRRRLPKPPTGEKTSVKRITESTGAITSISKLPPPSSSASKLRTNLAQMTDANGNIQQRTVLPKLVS
As to the kind of experiment: Inhibition of DYRK2 at 1 uM.

In experiment [3] the target is Mitogen-activated protein kinase kinase kinase kinase 1 (Homo sapiens) (UniProt Q92918). As to the kind of experiment: Inhibition of HPK1 at 1 uM.
In experiment [4] the target is T2, Cytoplasmic tyrosine-protein kinase BMX (Homo sapiens) (UniProt P51813).
T2 sequence (whole entry): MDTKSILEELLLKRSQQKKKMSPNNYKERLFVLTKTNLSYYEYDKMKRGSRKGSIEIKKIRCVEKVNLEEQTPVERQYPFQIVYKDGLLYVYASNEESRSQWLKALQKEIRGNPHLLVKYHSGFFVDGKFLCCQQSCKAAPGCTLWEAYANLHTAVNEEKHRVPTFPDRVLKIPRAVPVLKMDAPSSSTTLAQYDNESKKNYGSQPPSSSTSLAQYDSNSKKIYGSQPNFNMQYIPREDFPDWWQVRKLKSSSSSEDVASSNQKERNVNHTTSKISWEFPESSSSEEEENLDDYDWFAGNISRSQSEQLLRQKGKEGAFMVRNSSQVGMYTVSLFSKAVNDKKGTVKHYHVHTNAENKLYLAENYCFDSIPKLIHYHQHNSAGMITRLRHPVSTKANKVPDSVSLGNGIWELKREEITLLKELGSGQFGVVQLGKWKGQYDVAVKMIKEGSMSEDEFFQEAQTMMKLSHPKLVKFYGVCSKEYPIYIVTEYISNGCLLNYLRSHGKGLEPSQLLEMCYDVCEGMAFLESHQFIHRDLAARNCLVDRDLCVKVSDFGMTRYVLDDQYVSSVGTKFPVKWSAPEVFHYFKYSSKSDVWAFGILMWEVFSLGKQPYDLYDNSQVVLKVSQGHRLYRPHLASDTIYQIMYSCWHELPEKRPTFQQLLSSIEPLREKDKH
As to the kind of experiment: Inhibition of BMX at 1 uM. The essentials:
as §1

Experiment [5] deals with Ribosomal protein S6 kinase alpha-2 (Homo sapiens) (UniProt Q15349). The experiment can be described thus: Inhibition of RPS6KA2 N-terminal domain1 at 1 uM.
Sequence of Ribosomal protein S6 kinase alpha-2 (Homo sapiens) (Q15349 whole entry, the tested form may be a part): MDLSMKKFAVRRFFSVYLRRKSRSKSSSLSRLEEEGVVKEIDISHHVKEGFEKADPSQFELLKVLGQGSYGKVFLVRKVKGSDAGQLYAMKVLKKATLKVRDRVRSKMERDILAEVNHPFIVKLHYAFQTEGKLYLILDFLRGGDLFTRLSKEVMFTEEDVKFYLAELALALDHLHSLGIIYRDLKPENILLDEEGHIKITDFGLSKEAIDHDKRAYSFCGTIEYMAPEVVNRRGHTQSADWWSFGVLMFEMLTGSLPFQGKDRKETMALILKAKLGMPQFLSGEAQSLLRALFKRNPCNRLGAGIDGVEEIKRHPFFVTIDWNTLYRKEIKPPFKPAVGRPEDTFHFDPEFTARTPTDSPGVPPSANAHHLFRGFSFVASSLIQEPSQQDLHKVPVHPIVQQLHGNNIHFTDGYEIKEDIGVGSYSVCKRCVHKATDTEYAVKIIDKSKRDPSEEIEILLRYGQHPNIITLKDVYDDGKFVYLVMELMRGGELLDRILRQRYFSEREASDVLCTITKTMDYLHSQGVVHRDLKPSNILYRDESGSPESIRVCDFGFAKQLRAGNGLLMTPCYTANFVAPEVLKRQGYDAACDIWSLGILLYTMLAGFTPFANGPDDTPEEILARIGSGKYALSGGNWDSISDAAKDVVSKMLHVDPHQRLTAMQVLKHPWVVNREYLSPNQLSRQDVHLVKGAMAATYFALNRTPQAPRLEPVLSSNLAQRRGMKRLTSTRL
In experiment [6] the target is Cyclin-dependent kinase 3 (Homo sapiens) (UniProt Q00526). As to the kind of experiment: Inhibition of CDK3 at 1 uM.
In experiment [7] the target is TRAF2 and NCK-interacting protein kinase (Homo sapiens) (UniProt Q9UKE5). As to the kind of experiment: Inhibition of TNIK at 1 uM. The essentials:
(§2)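 Single-concentration screen on the Ambit KINOMEscan platform, run against a panel of 250–400 kinases. Per-kinase inhibition was also summarized as S(90), the fraction of kinases inhibited by more than 90%.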

The target in experiment [8] is Proto-oncogene tyrosine-protein kinase ROS (Homo sapiens) (UniProt P08922). The experiment can be described thus: Inhibition of ROS1 at 1 uM. An outline of the steps: as §2
Sequence of Proto-oncogene tyrosine-protein kinase ROS (Homo sapiens) (P08922 whole entry): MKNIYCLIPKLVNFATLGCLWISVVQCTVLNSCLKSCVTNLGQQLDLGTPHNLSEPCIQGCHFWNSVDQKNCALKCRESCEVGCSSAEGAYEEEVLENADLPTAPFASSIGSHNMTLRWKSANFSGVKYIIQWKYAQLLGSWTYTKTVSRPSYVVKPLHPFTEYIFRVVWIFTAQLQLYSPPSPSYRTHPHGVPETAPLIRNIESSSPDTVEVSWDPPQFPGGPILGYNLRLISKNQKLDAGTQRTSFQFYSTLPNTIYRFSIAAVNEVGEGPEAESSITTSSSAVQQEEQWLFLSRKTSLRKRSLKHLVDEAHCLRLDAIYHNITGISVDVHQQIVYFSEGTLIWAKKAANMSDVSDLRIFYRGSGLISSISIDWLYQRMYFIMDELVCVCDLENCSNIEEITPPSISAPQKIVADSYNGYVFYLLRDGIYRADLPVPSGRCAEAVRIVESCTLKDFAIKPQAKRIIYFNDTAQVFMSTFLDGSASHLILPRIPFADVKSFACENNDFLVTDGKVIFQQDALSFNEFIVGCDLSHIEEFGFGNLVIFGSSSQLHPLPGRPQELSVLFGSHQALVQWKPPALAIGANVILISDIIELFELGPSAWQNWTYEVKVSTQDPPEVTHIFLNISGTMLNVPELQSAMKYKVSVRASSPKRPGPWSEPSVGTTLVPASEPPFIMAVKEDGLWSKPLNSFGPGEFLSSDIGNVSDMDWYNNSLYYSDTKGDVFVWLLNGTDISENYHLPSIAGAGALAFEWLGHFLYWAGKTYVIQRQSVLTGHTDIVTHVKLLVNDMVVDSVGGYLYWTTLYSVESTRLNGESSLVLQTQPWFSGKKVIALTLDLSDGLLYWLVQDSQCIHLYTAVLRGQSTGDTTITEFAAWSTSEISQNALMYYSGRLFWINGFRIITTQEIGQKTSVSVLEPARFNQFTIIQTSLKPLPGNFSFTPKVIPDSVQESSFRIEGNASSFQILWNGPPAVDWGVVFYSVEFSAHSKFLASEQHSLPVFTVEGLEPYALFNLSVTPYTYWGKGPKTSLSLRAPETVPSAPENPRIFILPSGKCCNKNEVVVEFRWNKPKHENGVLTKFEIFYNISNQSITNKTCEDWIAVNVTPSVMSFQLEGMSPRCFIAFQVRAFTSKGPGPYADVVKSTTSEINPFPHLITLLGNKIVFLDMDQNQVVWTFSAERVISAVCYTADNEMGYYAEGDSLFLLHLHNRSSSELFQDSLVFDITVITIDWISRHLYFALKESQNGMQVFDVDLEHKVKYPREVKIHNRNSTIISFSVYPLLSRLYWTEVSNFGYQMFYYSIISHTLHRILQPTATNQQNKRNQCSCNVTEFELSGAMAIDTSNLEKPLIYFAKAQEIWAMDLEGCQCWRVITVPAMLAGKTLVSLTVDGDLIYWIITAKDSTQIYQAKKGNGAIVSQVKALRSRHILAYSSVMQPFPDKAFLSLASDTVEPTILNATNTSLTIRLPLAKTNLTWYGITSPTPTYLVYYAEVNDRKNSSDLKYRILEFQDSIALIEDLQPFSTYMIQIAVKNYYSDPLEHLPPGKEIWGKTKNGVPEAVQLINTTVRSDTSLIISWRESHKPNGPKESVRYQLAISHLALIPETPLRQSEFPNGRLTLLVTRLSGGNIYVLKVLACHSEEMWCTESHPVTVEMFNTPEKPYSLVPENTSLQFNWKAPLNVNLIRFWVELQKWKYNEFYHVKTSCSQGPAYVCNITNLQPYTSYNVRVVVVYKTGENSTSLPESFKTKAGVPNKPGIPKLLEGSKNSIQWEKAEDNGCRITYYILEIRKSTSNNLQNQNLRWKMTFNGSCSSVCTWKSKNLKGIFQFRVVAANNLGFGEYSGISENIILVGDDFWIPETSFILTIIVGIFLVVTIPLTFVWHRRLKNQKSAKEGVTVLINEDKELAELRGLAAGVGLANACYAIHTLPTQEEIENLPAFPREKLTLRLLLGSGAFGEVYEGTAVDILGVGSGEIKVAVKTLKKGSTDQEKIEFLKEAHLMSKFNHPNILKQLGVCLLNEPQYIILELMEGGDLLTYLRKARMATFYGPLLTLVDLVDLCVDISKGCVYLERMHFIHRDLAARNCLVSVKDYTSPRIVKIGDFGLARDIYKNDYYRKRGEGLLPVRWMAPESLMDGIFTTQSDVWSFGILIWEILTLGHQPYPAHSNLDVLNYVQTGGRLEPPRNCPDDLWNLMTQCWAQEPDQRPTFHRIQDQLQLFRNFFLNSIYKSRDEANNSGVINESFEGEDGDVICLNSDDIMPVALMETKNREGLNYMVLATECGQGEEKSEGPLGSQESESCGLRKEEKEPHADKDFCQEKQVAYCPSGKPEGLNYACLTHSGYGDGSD
The target in experiment [9] is Calcium/calmodulin-dependent protein kinase type II subunit delta (Homo sapiens) (UniProt Q13557). As to the kind of experiment: Inhibition of CAMK2D at 1 uM. An outline of the steps: as §1
Experiment [10] addresses Ephrin type-A receptor 5 (Homo sapiens) (UniProt P54756). As to the kind of experiment: Inhibition of EPHA5 at 1 uM. An outline of the steps:
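Single-concentration screen using Ambit Bioscience KINOMEscan technology across a panel of 250–400 kinases. Per-kinase inhibition from this screen was summarized as S(90), the fraction of kinases inhibited by more than 90%.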

Experiment [11] concerns the target Cyclin-dependent kinase 17 (Homo sapiens) (UniProt Q00537). The experiment can be described thus: Inhibition of PCTK2 at 1 uM.
Experiment [12] has as its target T3, Serine/threonine-protein kinase ICK (Homo sapiens) (UniProt Q9UPZ9).
T3 sequence (whole entry): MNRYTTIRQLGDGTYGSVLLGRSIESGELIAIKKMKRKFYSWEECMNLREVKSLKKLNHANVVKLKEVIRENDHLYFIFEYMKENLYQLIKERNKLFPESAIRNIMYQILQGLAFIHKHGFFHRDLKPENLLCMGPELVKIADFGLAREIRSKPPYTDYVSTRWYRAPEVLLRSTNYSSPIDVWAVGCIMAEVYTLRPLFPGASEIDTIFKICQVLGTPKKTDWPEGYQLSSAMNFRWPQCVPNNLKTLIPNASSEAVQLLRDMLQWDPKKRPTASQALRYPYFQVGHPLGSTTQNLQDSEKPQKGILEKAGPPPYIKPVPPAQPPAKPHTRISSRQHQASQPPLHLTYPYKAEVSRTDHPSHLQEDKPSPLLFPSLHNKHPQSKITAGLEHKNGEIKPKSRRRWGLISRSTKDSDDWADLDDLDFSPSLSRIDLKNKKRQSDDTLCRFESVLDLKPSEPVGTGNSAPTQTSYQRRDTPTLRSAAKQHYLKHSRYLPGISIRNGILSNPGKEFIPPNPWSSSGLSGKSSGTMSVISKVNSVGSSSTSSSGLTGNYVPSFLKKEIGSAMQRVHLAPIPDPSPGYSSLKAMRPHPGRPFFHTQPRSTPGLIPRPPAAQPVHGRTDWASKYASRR
The experiment can be described thus: Inhibition of ICK at 1 uM.

Sequence of Cyclin-dependent kinase 17 (Homo sapiens) (Q00537 whole entry, looked up): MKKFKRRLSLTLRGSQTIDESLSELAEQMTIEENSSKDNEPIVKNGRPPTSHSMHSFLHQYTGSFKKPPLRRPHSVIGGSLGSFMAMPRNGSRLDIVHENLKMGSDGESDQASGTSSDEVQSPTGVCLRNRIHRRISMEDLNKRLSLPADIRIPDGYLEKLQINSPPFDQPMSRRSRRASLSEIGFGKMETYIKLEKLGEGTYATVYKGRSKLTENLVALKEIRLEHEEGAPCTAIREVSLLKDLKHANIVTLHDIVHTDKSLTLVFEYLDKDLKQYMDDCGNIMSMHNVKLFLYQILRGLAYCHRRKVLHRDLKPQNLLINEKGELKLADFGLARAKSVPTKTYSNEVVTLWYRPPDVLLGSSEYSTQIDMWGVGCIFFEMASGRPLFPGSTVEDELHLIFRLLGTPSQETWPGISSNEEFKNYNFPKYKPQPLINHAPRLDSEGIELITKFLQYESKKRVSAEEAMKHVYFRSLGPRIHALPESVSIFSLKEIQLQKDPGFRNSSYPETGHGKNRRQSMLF
Sequence of Ephrin type-A receptor 5 (Homo sapiens) (P54756 whole entry): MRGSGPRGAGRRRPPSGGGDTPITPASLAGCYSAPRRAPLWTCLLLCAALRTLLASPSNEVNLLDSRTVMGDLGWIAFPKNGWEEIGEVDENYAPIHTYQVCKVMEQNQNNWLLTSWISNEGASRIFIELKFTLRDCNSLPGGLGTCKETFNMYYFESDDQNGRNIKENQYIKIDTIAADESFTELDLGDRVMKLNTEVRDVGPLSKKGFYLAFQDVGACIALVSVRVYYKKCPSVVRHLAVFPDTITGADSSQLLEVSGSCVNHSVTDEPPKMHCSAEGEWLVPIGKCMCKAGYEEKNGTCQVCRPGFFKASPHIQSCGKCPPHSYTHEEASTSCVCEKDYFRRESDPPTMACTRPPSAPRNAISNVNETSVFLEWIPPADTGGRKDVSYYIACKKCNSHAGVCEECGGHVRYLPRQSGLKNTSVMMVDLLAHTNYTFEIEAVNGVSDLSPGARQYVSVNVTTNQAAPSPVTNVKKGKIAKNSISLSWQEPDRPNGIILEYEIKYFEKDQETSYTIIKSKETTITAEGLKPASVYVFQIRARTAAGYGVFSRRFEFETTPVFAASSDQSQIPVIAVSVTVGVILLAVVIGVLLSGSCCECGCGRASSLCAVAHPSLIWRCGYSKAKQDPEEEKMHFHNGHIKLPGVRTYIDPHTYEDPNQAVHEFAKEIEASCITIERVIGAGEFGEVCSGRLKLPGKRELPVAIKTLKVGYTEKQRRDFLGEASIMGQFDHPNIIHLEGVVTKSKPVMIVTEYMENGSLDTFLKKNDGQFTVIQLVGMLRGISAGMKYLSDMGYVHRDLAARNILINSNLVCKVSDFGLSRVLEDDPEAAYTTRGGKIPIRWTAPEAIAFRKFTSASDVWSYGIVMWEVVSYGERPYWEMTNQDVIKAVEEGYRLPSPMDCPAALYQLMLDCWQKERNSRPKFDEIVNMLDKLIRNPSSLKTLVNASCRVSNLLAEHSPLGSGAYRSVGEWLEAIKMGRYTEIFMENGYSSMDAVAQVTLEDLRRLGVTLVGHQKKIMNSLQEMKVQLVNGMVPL

Broadly, the inhibition is how much of the control response was suppressed. On to `FC(F)(F)c1ccc(Cl)cc1CN1CCNc2ncc(-c3ccnc(N4CCNCC4)c3)cc21`, for which the inhibition in [1], in [2], in experiment [3], in experiment [4], in experiment [5] and in experiment [6] was under 50% in each case. Moreover, the inhibition in [7] was under 50%; in [8], 92%; in experiment [9], under 50%; in experiment [10], under 50%; in experiment [11] it was under 50%; in experiment [12] it was under 50%.

Take `CN1CCN(c2ccc(-c3cnc4c(c3)N(Cc3cc(F)ccc3F)CCN4)cn2)CC1`: the inhibition in [1], in [2], in experiment [3], in experiment [4], in [5] and in experiment [6] was under 50% each time. The inhibition in experiment [7] is under 50%; in experiment [8], 67.5%; in experiment [9] it was under 50%; in experiment [10], under 50%; in experiment [11], under 50%; in experiment [12], under 50%.

As for `CN1CCN(c2ccc(-c3cnc4c(c3)N(Cc3cc(Cl)ccc3Cl)CCN4)cn2)CC1`, the inhibition in [1], in experiment [2], in [3], in experiment [4], in experiment [5] and in experiment [6] was under 50% throughout. In addition, the inhibition in experiment [7], in experiment [8], in experiment [9], in experiment [10], in [11] and in [12] was under 50% in each case.

Consider `O=C(O)c1ccc(-c2cnc3c(c2)N(Cc2cc(Cl)ccc2C(F)(F)F)CCN3)cc1`, for which the inhibition in experiment [1] is under 50%; in [4], under 50%; in experiment [5], under 50%; in [7] it was under 50%; in experiment [8] it was 66.7%; in experiment [9], under 50%. The inhibition in experiment [10] was under 50%.

Regarding `CN1CCN(c2ccc(-c3cnc4c(c3)N(Cc3cc(Cl)ccc3C(F)(F)F)CCN4)cn2)CC1`, the inhibition in experiment [1], in [2], in experiment [3], in experiment [4], in [5] and in experiment [6] was under 50% each time. The inhibition in [7] is under 50%; in experiment [8], 72%; in [9] it was under 50%; in [10], under 50%; in experiment [11], under 50%; in experiment [12], under 50%.

As to `COC1CCN(C(=O)c2ccc(-c3cnc4c(c3)N(Cc3cc(Cl)ccc3C(F)(F)F)CCN4)cc2)CC1`, the inhibition was under 50% in experiment [1]; under 50% in experiment [4]; under 50% in experiment [5]; under 50% in experiment [7]; 78.2% in experiment [8]; under 50% in experiment [9]. Moreover, the inhibition in experiment [10] was under 50%.

Take `O=C(c1ccc(-c2cnc3c(c2)N(Cc2cc(Cl)ccc2C(F)(F)F)CCN3)cc1)N1CCC(N2CCCC2)CC1`: the inhibition is under 50% in [1]; 88.7% in experiment [3]; under 50% in [4]; under 50% in experiment [5]; under 50% in experiment [7]; 80.7% in [8]. Moreover, the inhibition in experiment [9] and in experiment [10] was under 50% each time.

For `CN1CCN(c2ccc(-c3cnc4c(c3)N(Cc3c(F)ccc(F)c3Cl)CCN4)cn2)CC1`, the inhibition in experiment [1], in experiment [2], in experiment [3], in [4], in experiment [5] and in experiment [6] was under 50% throughout. Moreover, the inhibition in [7] was 82%; in [8], 73%; in experiment [9] it was under 50%; in experiment [10], under 50%; in experiment [11] it was under 50%; in experiment [12] it was under 50%.

Take `O=C(c1ccc(-c2cnc3c(c2)N(Cc2cc(Cl)ccc2C(F)(F)F)CCN3)cc1)N1CCCCC1`: the inhibition in experiment [1], in [4], in experiment [5], in [7], in experiment [8] and in [9] was under 50% each time. For the same compound, the inhibition in experiment [10] was under 50%.

With `CC(=O)N1CCN(c2cc(-c3cnc4c(c3)N(Cc3cc(Cl)ccc3C(F)(F)F)CCN4)ccn2)CC1`, the inhibition in [1], in experiment [2], in experiment [3], in experiment [4], in experiment [5] and in experiment [6] was under 50% throughout. The inhibition is under 50% in experiment [7]; 79% in experiment [8]; under 50% in experiment [9]; under 50% in [10]; under 50% in [11]; under 50% in experiment [12].
